Assay outcomes from PubChem.
In the library only some 1.9% were active in any assay of this set; here they are far more common.
TAG inh = reduces triacylglycerol accumulation in H9c2 cells | Nile Red lipid (TAG) fluorescence; cells loaded with 200 µM oleic acid | inhibition, % at 12.5 µM | actives 0.66% (n = 230,000);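 active means pattern-corrected inhibition of lipid staining of at least 50% with the nuclear-stain viability signal not falling by more than 50%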;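 further: 0% = DMSO wells and 100% = triacsin C control wells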
APP 5UTR inh = APP translation inhibition; inhibition, % at 2 µM; actives 0.82% (n = 190,000); SH-SY5Y APP 5'UTR-luciferase reporter, luminescence;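 active means inhibition above a set limit, derived from the sample mean plus 3 SD, cut at about 45% in these data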
aSyn UTR inh = MLPCN primary screen, SNCA 5' untranslated region. alpha-synuclein 5'UTR reporter, inhibitor activity. inhibition, % (tested at 7.5 µM). actives 0.82% (n = 300,000). AID 1813; in the data active means inhibition above about 60%;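 further: H4 neuroglioblastoma cells stably carrying SNCA 5'UTR luciferase fusion; 0% = DMSO wells and 100% = positive control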
Jurkat NFkB inh = inhibitors of the PMA/ionomycin-induced NF-kB reporter in Jurkat cells; PMA/ionomycin-induced NF-kB luciferase reporter, luminescence; inhibition, % at 4 µM; actives 0.53% (n = 330,000); AID 435003; in the data active means inhibition above about 50%
Hep lipid drop = modulators of hepatic lipid droplet formation. AML12 mouse hepatocytes, oleate lipid droplets, BODIPY imaging. inhibition, % at 6.5 µM. actives 0.4% (n = 240,000);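 active means lipid droplet intensity inhibited by at least 50%, with more than 500 cells counted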
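System: AML12 hepatocytes (mouse). Probe or stimulus: oleic acid at 100 µM to induce lipid droplet formation. Times: overnight treatment with compound plus oleate. Detection: Image-based BODIPY and DAPI two-channel analysis. Evaluation: percent inhibition of filter-corrected integrated lipid droplet intensity per well.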
697 NFkB inh = lowers PMA/ionomycin-induced NF-kB signal in 697 B cells; actives 0.33% (n = 330,000); inhibition, % at 4 µM; AID 435022; 697 B-cell NF-kB luciferase reporter, 16 h; in the data active means inhibition above about 35%
Starred values were filed as active, the others as inactive; / = no result given.

SMILES | TAG inh | APP 5UTR inh | aSyn UTR inh | Jurkat NFkB inh | Hep lipid drop | 697 NFkB inh
CCOc1ccc(/C=C(\C(=O)O)c2ccc(S(=O)(=O)N3CCCCC3)s2)cc1OC | 0.2 | / | / | 18.5 | / | 10.6
CCCCCC[N+](C)(C)CC/C=C1/c2ccccc2Sc2ccc(Cl)cc21 | 55.8* | / | -29.9 | -0.6 | -4.9 | 0.6
N/C(=N\OC(=O)c1ccc(Cl)cc1Cl)c1ccccn1 | / | -32.2 | 88.8* | 27.7 | 6.3 | -23.7
CCCCN1C=CC(=C2C(=O)c3ccccc3C2=O)C=C1 | / | 58.5* | 98.5* | -4.3 | -8.0 | -33.3
O=C(COC(=O)CSc1ccc2ccccc2c1Br)NC1CC1 | / | -1.8 | 4.2 | -3.5 | -10.9 | 11.5
CN1CCN(CCCNC(=O)c2ccc(/C=C3\Oc4ccccc4N(Cc4ccccc4F)C3=O)cc2)CC1 | / | / | -3.9 | -20.6 | -7.3 | -29.1
O=C(Nc1cc(S(=O)(=O)Nc2ccc(Cl)cc2)ccc1O)c1ccc(S(=O)(=O)N2CCCCCC2)cc1 | 19.3 | 8.1 | -20.0 | 1.5 | 3.5 | -4.7
O=Cc1ccc(O)c2ncccc12 | / | / | 62.8* | 14.6 | 7.4 | -5.1
CCOC(=O)c1ccccc1NC(=O)Cc1ccc(S(=O)(=O)N2CCCC2)s1 | -4.4 | / | / | 0.8 | / | -0.3
CCCC(C)NC(=O)Cc1ccc(S(=O)(=O)N2CCOCC2)s1 (stereo unspecified) | -5.1 | / | / | 13.8 | / | -8.3
COc1ccc(N=CC2=C(O)c3ccccc3C2=O)c(OC)c1 | 1.4 | -176.5 | 62.5* | -117.4 | / | -149.8
COc1ccc(/C=C/C(=O)NC(=S)NNC(=O)c2cnccn2)cc1 | 12.9 | / | 74.8* | 25.7 | -73.9 | -10.8
COc1cc(/C=C2\NC(=S)NC2=O)ccc1OCc1cccc(C(=O)O)c1 | / | / | -10.3 | 2.7 | -12.6 | -0.9
COC(=O)COc1ccc(Oc2nc(SC)nc(N(C)C)n2)nn1 | 4.4 | -13.9 | 1.3 | 15.3 | / | 15.4
CN(C)CCOc1ccc(-c2c(-c3ccccc3)sc3ccccc23)cc1 | 58.5* | / | / | -8.5 | / | 12.6
CCOc1ccc(N2C(N)=NC(N)=NC2(C)C)cc1 | -54.3 | 5.5 | 66.2* | 18.8 | -46.4 | -19.6
CCCCNC(=O)CCC(=O)Nc1ccc2nc(N3CCOCC3)cc(C)c2c1 | 4.0 | -19.1 | -86.5 | -30.4 | / | -29.8
CCc1ccc(/C(C)=N/NC(=O)c2ccccn2)cc1 | -7.0 | 12.7 | -35.4 | -6.3 | -3.8 | -13.9
O=C(COC(=O)c1cc(-c2ccccc2Cl)nc2ccccc12)Nc1ncc(C(F)(F)F)cc1Cl | / | 49.0* | 39.5 | 6.6 | 9.8 | 8.6
CC(C)(C)Nc1nc(C(N)=O)nc(N2CCOCC2)n1 | / | 60.0* | 10.2 | -31.8 | -0.4 | -16.9
Cc1ccc(-c2ccc(/C=N\NC(=O)c3cc4c(ccc5ccccc54)o3)o2)cc1[N+](=O)[O-] | 63.6* | -5.7 | -50.3 | 18.9 | / | 9.9
CN1C(=O)C2(NCCc3c2[nH]c2ccccc32)c2ccccc21 (stereo unspecified) | / | -10.3 | 4.3 | -2.7 | -2.4 | 21.1
OCCN1CCN(CC/C=C2/c3ccccc3CSc3ccccc32)CC1 | 0.7 | / | 103.5* | -37.5 | / | -49.0
c1ccc(CCNCC2COc3ccccc3O2)cc1 (stereo unspecified) | / | / | -64.0 | -18.5 | / | -6.6
Cc1onc(-c2ccccc2Cl)c1C(=O)N1CCN(c2cccc(Cl)c2)CC1 | 38.6 | -8.2 | 67.3* | 46.6 | / | -88.8
SMILES | TAG inh | APP 5UTR inh | aSyn UTR inh | Jurkat NFkB inh | Hep lipid drop | 697 NFkB inh
Clc1ccc2noc(-c3ccccc3)c2c1 | / | 46.9* | 13.8 | -5.5 | 3.8 | -9.7
O=C(CC1C[C@H](C(=O)N2CCCCC2)[C@@]2(CCc3ccccc3)c3[nH]c4ccccc4c3CCN2C1=O)NCCc1ccccn1 (stereo partly specified) | 19.5 | / | / | / | / | /
CN(C)C(=O)CCc1ccc2c3c([nH]c2c1)[C@]1(CCc2ccccc2)[C@@H](C(=O)N2CCCCC2)C[C@H](CC(=O)NCCCn2ccnc2)C(=O)N1CC3 | -8.7 | / | / | / | / | 18.8
Oc1ccc(-c2cnc3ccccc3n2)cc1 | 16.5 | / | -72.3 | -97.4 | / | -113.8
CCCc1cc(N2CCCC(C(=O)Nc3c(OC)cccc3OC)C2)n2ncnc2n1 (stereo unspecified) | / | 50.3* | 26.6 | 11.2 | / | -11.1
Nc1nc(SCc2ccccc2)c2ncn(C3CCCCC3)c2n1 | 23.9 | / | / | / | / | /
Cc1cc(C)c2oc(C(=O)N3CCN(C)CC3)cc(=O)c2c1 | / | / | -6.6 | -66.5 | -42.7 | -24.7
N/C(=N\OC(=O)c1cc(Br)ccc1Cl)c1ccccn1 | -6.8 | -180.4 | -39.1 | -117.8 | 6.8 | -159.4
CC1(C)OC(=CC=Nc2ccc(Cl)cc2)OC1(C)C | 9.0 | / | 102.9* | 18.6 | 15.0 | 12.9
O=C(NC1=NCCS1)C1COc2ccccc2O1 (stereo unspecified) | 10.9 | 1.7 | 98.2* | 44.5 | / | -94.2
CCOC(=O)C(CC)/C(C)=N\NC(=O)c1ccccc1O (stereo unspecified) | / | 52.1* | 93.5* | -3.7 | -15.6 | -15.6
COc1ccc(CNS(=O)(=O)c2ccc(S(=O)(=O)NC3CC3)cc2)cc1 | / | / | -21.7 | 5.0 | 39.5 | 8.7
CC(C)(C)OC(=O)N(CCc1ccccc1)Cc1cccc(OCc2cccc(NC(=O)c3ccccc3)c2)c1 | -5.4 | / | / | / | / | /
C/C(=N\Nc1nc(C(C)(C)C)cs1)c1ccc(O)cc1 | -13.6 | / | -107.3 | 2.7 | -22.6 | 0.9
O=[N+]([O-])c1ccc(Cl)cc1Sc1nc2ccccc2o1 | / | 13.7 | 68.6* | 2.0 | -8.7 | 22.0
CCc1ccc(-c2nc(CSCC(=O)NCc3ccco3)c(C)o2)cc1 | -8.6 | 46.7* | 77.4* | / | -22.9 | /
C=C1CC[C@@H]2[C@](C)(CO)[C@H](O)CC[C@@]2(C)[C@@H]1C/C=C1/C(=O)OCC1O (stereo partly specified) | -10.1 | / | / | / | / | /
O=C(N/N=C/c1cc(Br)c(Br)s1)c1ccncc1 | 47.7 | -7.3 | 84.3* | 16.0 | 14.1 | 6.1
CC(=O)NC(c1ccccc1)c1nc(-c2ccccc2)cs1 (stereo unspecified) | 6.8 | / | / | / | / | /
CC(C)C(CCN1C(=O)CCC1=O)C1CCOC(C)(C)C1 (stereo unspecified) | -37.9 | -10.7 | -7.6 | -14.1 | -2.8 | -28.2
Cc1ccc(C2c3c(oc4ccccc4c3=O)C(=O)N2c2nncs2)cc1 (stereo unspecified) | -5.2 | / | 5.6 | 8.2 | 7.5 | 24.9
COc1ccc(-c2nc(N)n(C(=O)c3cccs3)n2)cc1 | -3.6 | 4.8 | -0.1 | 5.0 | 13.6 | 12.5
COc1ccc(NC(=O)C(=O)NNC(=O)c2cccs2)cc1 | / | 64.2* | -32.5 | 9.6 | 10.1 | 3.8
CC1=CC(C)(C)N(S(=O)(=O)c2ccc(F)cc2)c2ccccc21 | / | 18.4 | -15.8 | 40.8 | -18.6 | 0.9
CCOC(=O)C1=C(c2ccccc2)N=C2SCC(=O)N2C1c1ccc2c(c1)OCO2 (stereo unspecified) | / | 8.1 | -17.4 | -1.4 | / | -6.8
O=C(Cc1c(F)cccc1Cl)OCN1C(=O)c2ccccc2C1=O | / | / | 3.3 | -7.1 | 5.3 | 0.5
CCOC(=O)c1ccc(NC(=O)c2cccc(S(=O)(=O)N3c4ccccc4CC3C)c2)s1 (stereo unspecified) | / | -22.2 | 83.1* | 2.2 | -28.6 | -70.4
COc1cc(OC)cc(-c2cc3nc(C)c(CCC(=O)O)c(C)n3n2)c1 | 5.6 | 77.8* | / | / | / | /
O=C1/C(=C/c2ccccc2[N+](=O)[O-])COc2ccccc21 | 53.7 | 85.9* | -113.6 | 17.1 | 11.2 | -6.7
